Screening results from PubChem.
Compounds with a hit are over-represented: about 2.2% of the library has one in this group of screens.
GLD-1 RNA inh: GLD-1-TGE RNA interaction inhibition (C. elegans); Q17339; purified GLD-1 + fluorescein TGE RNA, fluorescence polarization; inhibition, % at 5.96 µM; actives 0.44% (n = 320,000);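 active means percent inhibition above a per-plate cutoff, the plate mean of test compounds plus 3 SD, cut at about 30% in these data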;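 further: 0% = DMSO wells with GLD-1 and probe and 100% = wells lacking GLD-1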
IMP-1 inh: inhibitors of Pseudomonas aeruginosa IMP-1 metallo-beta-lactamase. purified IMP-1, nitrocefin hydrolysis, epi-absorbance fluorescence. inhibition, % at 5.6 µM. actives 0.45% (n = 290,000);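 active means inhibition above the mean plus 3 SD of all compounds in the same screening run, cut at about 4.5% in these data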;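 further: 0% = IMP-1 with DMSO and 100% = DMSO wells lacking enzyme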
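System: purified recombinant IMP-1 beta-lactamase. Medium: Zinc- and detergent-supplemented HEPES buffer, pH 7.1. Compound: one 5.6 µM dose […]. Schedule: 15 min preincubation plus 25 min reaction at 25 °C. Technique: Epi-absorbance fluorescence, 480 nm excitation, 530 nm emission.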
Bcl-xL primary: blocks human Bcl-xL binding to Bim BH3 peptide. Q07817. GST-Bcl-xL / FITC-Bim BH3 peptide fluorescence polarization. inhibition, % at 10.9 µM. actives 0.7% (n = 320,000). AID 2129;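 active means inhibition above the mean of all tested compounds plus 3 SD, cutoff set per campaign, cut at about 30% in these data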;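 further: 0% = DMSO wells and 100% = unlabeled Bim-BH3 peptide competitor; inhibitors lower millipolarization by displacing the labeled peptide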
Target sequence (Q07817 whole entry, looked up): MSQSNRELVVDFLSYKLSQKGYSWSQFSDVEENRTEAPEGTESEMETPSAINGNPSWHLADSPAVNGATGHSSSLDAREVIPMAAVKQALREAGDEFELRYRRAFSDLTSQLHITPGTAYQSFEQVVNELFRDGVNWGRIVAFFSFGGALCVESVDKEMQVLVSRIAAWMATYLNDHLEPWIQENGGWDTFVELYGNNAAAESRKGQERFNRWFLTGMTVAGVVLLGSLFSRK
EBV gp42 inh: blocks Epstein-Barr virus glycoprotein 42 binding; Q1HVG2; Fluorescence polarization binding assay, mP read-out; inhibition, % (tested at 21.74 µM); actives 0.42% (n = 220,000); in the data active means inhibition above about 50%
VIM-2 inhibitor: blocks Pseudomonas aeruginosa VIM-2 metallo-beta-lactamase | purified VIM-2, nitrocefin hydrolysis, epi-absorbance fluorescence | inhibition, % at 5.6 µM | actives 0.89% (n = 290,000);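 active means inhibition above the mean of all tested compounds plus 3 SD, cutoff set per screening run, cut at about 7.5% in these data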;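 further: red hydrolysis product quenches plate fluorescence so inhibitors raise well fluorescence; 0% = enzyme with DMSO and 100% = DMSO without enzyme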
MEX-5 binding: C. elegans MEX-5 TCR-2 RNA binding activity; activity score (negative = inhibition of binding), % at 10 µM; actives 0.38% (n = 300,000); AID 1832; MEX-5/FITC-TCR2 RNA binding, fluorescence polarization; active compounds read low; Q9XUB2;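 active means inhibition past about -25% in most replicates, and total fluorescence under double the plate's negative control median, limit read from the data; inconclusive means replicates evenly split on the limit, or fluorescence at least double controls; inactive means too little inhibition in most replicates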;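 further: 0% = DMSO and -100% = 5 µM competing unlabeled TCR2 RNA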
Target sequence (Q9XUB2 whole entry, looked up): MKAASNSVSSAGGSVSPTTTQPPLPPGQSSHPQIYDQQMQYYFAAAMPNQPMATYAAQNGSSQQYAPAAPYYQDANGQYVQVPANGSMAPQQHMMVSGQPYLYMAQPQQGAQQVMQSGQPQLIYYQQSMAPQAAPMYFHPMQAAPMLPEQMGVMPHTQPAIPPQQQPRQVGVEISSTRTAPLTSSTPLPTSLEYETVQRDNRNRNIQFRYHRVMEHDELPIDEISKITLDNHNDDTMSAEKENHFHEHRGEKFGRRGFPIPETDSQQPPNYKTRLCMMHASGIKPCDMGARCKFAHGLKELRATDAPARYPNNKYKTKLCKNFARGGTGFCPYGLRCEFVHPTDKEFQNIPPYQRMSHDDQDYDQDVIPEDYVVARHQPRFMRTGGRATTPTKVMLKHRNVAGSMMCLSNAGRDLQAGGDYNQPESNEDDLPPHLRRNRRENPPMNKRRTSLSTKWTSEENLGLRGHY
Numbers without * were called inactive.

How did O=C(Nc1scc(-c2ccccc2)c1C(=O)O)c1ccco1 do in these assays?
GLD-1 RNA inh: 7; IMP-1 inh: 4.8*; Bcl-xL primary: 8; EBV gp42 inh: -4; VIM-2 inhibitor: -2; MEX-5 binding: 0

What do the screens show for `Cc1nc(NC(=O)CC(C)C)sc1-c1csc(Nc2ccc(Cl)cc2Cl)n1`?
GLD-1 RNA inh: 5; IMP-1 inh: 0; Bcl-xL primary: -5; EBV gp42 inh: -16; VIM-2 inhibitor: 0; MEX-5 binding: 1

How did COc1ccc(OC)c(NC(=S)NCc2ccccc2OC)c1 do in these assays?
GLD-1 RNA inh: 15; IMP-1 inh: -2; Bcl-xL primary: 30*; EBV gp42 inh: 1; VIM-2 inhibitor: -1; MEX-5 binding: -1

How did COC(=O)Cn1c(O)c(N=NC(=O)CNC(=O)COc2cccc(C)c2)c2ccccc21 do in these assays?
GLD-1 RNA inh: 0; IMP-1 inh: -3; Bcl-xL primary: 1; VIM-2 inhibitor: -2; MEX-5 binding: 1

Results for Cn1c(CNc2ccc(Cl)cc2)nc2ccccc21 ?
GLD-1 RNA inh: 3; IMP-1 inh: -5; Bcl-xL primary: 4; EBV gp42 inh: -2; VIM-2 inhibitor: -2; MEX-5 binding: 0

What do the screens show for `COc1ccccc1Nc1c2c(nc3ccccc13)CCC2`?
GLD-1 RNA inh: 6; IMP-1 inh: -4; Bcl-xL primary: 0; VIM-2 inhibitor: 9.4*; MEX-5 binding: 1

Results for CCC1CCCCN1CCCNC(=O)Cn1nc(C)n2nc(-c3ccccc3)cc2c1=O (stereo not drawn) ?
GLD-1 RNA inh: 7; IMP-1 inh: -2; Bcl-xL primary: 2; VIM-2 inhibitor: 0; MEX-5 binding: 0

How did N#C/C(=C/c1ccc(-c2ccccc2)o1)c1nc(-c2cccs2)cs1 do in these assays?
GLD-1 RNA inh: 8; IMP-1 inh: 2; Bcl-xL primary: 18; EBV gp42 inh: 99*; VIM-2 inhibitor: -1

Results for O=c1c2ccccc2c(C=Nc2cccc(O)c2)c(O)n1-c1ccc2c(c1)OCO2 ?
GLD-1 RNA inh: 2; IMP-1 inh: -2; Bcl-xL primary: -2; EBV gp42 inh: 51*; VIM-2 inhibitor: 0; MEX-5 binding: -4

Results for CCCc1cc(=O)oc2c(CNc3ccc(OCC)cc3)c(O)ccc12 ?
GLD-1 RNA inh: 1; IMP-1 inh: 5.8*; Bcl-xL primary: 7; VIM-2 inhibitor: -3; MEX-5 binding: -9

How did COc1ccccc1CNC(=O)CN1C(=O)c2cccc(N)c2C1=O do in these assays?
GLD-1 RNA inh: 103*; IMP-1 inh: -5; Bcl-xL primary: 93*; VIM-2 inhibitor: -3; MEX-5 binding: 0

What do the screens show for `Cc1c(Br)c(O)c(Br)c2sc(=O)oc12`?
GLD-1 RNA inh: 3; IMP-1 inh: -2; Bcl-xL primary: 36*; EBV gp42 inh: -10; VIM-2 inhibitor: 3

Results for COc1cc(-c2nnc3sc(-c4ccncc4)nn23)cc(OC)c1OC ?
GLD-1 RNA inh: 2; Bcl-xL primary: 13; MEX-5 binding: 2

How did CCCCn1c(-c2cccnc2)nc2cc3[nH]c(=O)c(C(C)C)nc3cc21 do in these assays?
GLD-1 RNA inh: 18; IMP-1 inh: -3; Bcl-xL primary: 31*; VIM-2 inhibitor: -2; MEX-5 binding: -9

Results for CCCCn1c(-c2cccc(Br)c2)nc2cc3[nH]c(=O)c(C(C)C)nc3cc21 ?
GLD-1 RNA inh: 19; IMP-1 inh: -3; Bcl-xL primary: 31*; VIM-2 inhibitor: -2; MEX-5 binding: -7

How did c1ccc(N2CCN(c3nc4ccccc4n4nnnc34)CC2)cc1 do in these assays?
GLD-1 RNA inh: 12; IMP-1 inh: -2; Bcl-xL primary: 51*; EBV gp42 inh: 32; VIM-2 inhibitor: -1; MEX-5 binding: 5

Results for O=C(NCCN1CCN(c2ccccc2F)CC1)c1cccn2c(=O)c3ccccc3nc12 ?
GLD-1 RNA inh: -5; IMP-1 inh: -1; Bcl-xL primary: -5; EBV gp42 inh: -11; VIM-2 inhibitor: 0; MEX-5 binding: -5

What do the screens show for `CC(NC(=O)CSc1nc(C2CC2)n(-c2ccccc2)n1)c1ccco1` (stereo not drawn)?
GLD-1 RNA inh: -3; Bcl-xL primary: -4

What do the screens show for `Cc1ccc(/C=C/C(=O)Nc2cccc3cccnc23)o1`?
GLD-1 RNA inh: 68*; IMP-1 inh: -2; Bcl-xL primary: 78*; EBV gp42 inh: -10; VIM-2 inhibitor: -6; MEX-5 binding: -7

Results for CN(C)c1ccc(/C=C2\SC(N3CCCCC3)=NC2=O)cc1 ?
GLD-1 RNA inh: -153; IMP-1 inh: 1; Bcl-xL primary: -53; VIM-2 inhibitor: 3; MEX-5 binding: 0

How did Cc1ccc(C2(c3ccc(C)cc3)CC2C(=O)NC(C)C)cc1 (stereo not drawn) do in these assays?
IMP-1 inh: -1; VIM-2 inhibitor: -1; MEX-5 binding: -1

How did CCOc1ccc(C=Nc2cccc3ncccc23)cc1 do in these assays?
GLD-1 RNA inh: 1; IMP-1 inh: -1; Bcl-xL primary: 4; EBV gp42 inh: -12; VIM-2 inhibitor: 0; MEX-5 binding: 1

How did CCOc1ccc(NC(=O)Cn2nnc(C(=O)NCc3cccs3)c2N)cc1 do in these assays?
GLD-1 RNA inh: 7; IMP-1 inh: 0; Bcl-xL primary: 1; VIM-2 inhibitor: 1; MEX-5 binding: -2

What do the screens show for `Cn1c(C(O)C(O)c2ccccc2)nc2ccccc21` (stereo not drawn)?
GLD-1 RNA inh: -1; IMP-1 inh: -3; Bcl-xL primary: -1; EBV gp42 inh: -1; VIM-2 inhibitor: -1; MEX-5 binding: 3

Results for CC1CCN(c2nc3ccc(C(=O)NCCCN4CCCCC4)cc3s2)CC1 ?
GLD-1 RNA inh: 2; IMP-1 inh: -7; Bcl-xL primary: -1; VIM-2 inhibitor: 10*; MEX-5 binding: 2

Results for CCOC(=O)C1Nc2ccc(Br)cc2C2C=CCC12 (stereo not drawn) ?
GLD-1 RNA inh: 9; IMP-1 inh: -2; Bcl-xL primary: 25; VIM-2 inhibitor: -1; MEX-5 binding: -4

How did CCCN1C(=O)/C(=C/c2c(NCCCOC(C)C)nc3c(C)cccn3c2=O)SC1=S do in these assays?
GLD-1 RNA inh: -61; IMP-1 inh: -1; Bcl-xL primary: -54; EBV gp42 inh: -61; VIM-2 inhibitor: -5; MEX-5 binding: 4

How did CCN1C(=O)/C(=C/c2c(C)nn(C)c2C)SC1=S do in these assays?
GLD-1 RNA inh: -15; IMP-1 inh: -1; Bcl-xL primary: -19; EBV gp42 inh: -2; VIM-2 inhibitor: 0; MEX-5 binding: -30*

What do the screens show for `Cc1cc2c(c(=O)n1Cc1ccco1)C(c1cccnc1)C(C#N)=C(N)O2` (stereo not drawn)?
GLD-1 RNA inh: 23; IMP-1 inh: 0; Bcl-xL primary: 47*; EBV gp42 inh: -9; VIM-2 inhibitor: 2; MEX-5 binding: -6
